Data reported in ChEMBL document CHEMBL5029150, “Controlling Intramolecular Interactions in the Design of Selective, High-Affinity Ligands for the CREBBP Bromodomain” (J Med Chem, 2021).
Active and inactive are the calls of the source. No cut-off for these calls is given here.

Columns and labels:
[1] = molecular target: Bromodomain-containing protein 4 (Homo sapiens, UniProt O60885); assay: Binding affinity to human BRD4 bromodomain 1 assessed as dissociation constant by ITC assay
[2] = molecular target: T1, CREB-binding protein/Histone acetyltransferase p300 (Homo sapiens) (UniProt Q09472+Q92793); assay: Inhibition of CREBBP/EP300 in human HCT-116 cells assessed as reduction in c-Myc protein expression at 10 uM for 6 hrs by Western blot analysis; assay type: cell-based
How it was run: (§1)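 HCT116 human colorectal cancer cells were exposed to ligand at 10 μM for 6, 16 or 24 h. c-Myc, H3K18Ac and H3K27Ac levels were read by western blot, with acetylation marks expressed relative to the t = 0 level.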

[3] = molecular target: T1, CREB-binding protein/Histone acetyltransferase p300 (Homo sapiens); assay: Inhibition of CREBBP/EP300 in human HCT-116 cells assessed as reduction in H3K18Ac at 10 uM for 24 hrs by Western blot analysis; assay type: cell-based; how it was run: as §1
[4] = molecular target: T1, CREB-binding protein/Histone acetyltransferase p300 (Homo sapiens); assay: Inhibition of CREBBP/EP300 in human HCT-116 cells assessed as reduction in c-Myc mRNA expression at 10 uM by Q-PCR analysis; assay type: cell-based
[5] = molecular target: T1, CREB-binding protein/Histone acetyltransferase p300 (Homo sapiens); assay: Inhibition of CREBBP/EP300 in human HCT-116 cells assessed as reduction in H3K27Ac at 10 uM for 24 hrs by Western blot analysis; assay type: cell-based; how it was run: as §1
[6] = molecular target: T1, CREB-binding protein/Histone acetyltransferase p300 (Homo sapiens); assay: Inhibition of CREBBP/EP300 in human HCT-116 cells assessed as reduction in H3K18Ac at 10 uM for 6 hrs by Western blot analysis; assay type: cell-based; how it was run: as §1
CREB-binding protein = CREB-binding protein (Homo sapiens, UniProt Q92793); assay: Binding affinity to human CREBBP bromodomain expressed in Escherichia coli BL21 (DE3)-RIL assessed as dissociation constant by ITC assay
[7] = molecular target: T1, CREB-binding protein/Histone acetyltransferase p300 (Homo sapiens); assay: Inhibition of CREBBP/EP300 in human HCT-116 cells assessed as reduction in c-Myc expression at 10 uM for 24 hrs by Western blot analysis; assay type: cell-based; how it was run: as §1

T1 sequence (Q09472 whole entry, looked up): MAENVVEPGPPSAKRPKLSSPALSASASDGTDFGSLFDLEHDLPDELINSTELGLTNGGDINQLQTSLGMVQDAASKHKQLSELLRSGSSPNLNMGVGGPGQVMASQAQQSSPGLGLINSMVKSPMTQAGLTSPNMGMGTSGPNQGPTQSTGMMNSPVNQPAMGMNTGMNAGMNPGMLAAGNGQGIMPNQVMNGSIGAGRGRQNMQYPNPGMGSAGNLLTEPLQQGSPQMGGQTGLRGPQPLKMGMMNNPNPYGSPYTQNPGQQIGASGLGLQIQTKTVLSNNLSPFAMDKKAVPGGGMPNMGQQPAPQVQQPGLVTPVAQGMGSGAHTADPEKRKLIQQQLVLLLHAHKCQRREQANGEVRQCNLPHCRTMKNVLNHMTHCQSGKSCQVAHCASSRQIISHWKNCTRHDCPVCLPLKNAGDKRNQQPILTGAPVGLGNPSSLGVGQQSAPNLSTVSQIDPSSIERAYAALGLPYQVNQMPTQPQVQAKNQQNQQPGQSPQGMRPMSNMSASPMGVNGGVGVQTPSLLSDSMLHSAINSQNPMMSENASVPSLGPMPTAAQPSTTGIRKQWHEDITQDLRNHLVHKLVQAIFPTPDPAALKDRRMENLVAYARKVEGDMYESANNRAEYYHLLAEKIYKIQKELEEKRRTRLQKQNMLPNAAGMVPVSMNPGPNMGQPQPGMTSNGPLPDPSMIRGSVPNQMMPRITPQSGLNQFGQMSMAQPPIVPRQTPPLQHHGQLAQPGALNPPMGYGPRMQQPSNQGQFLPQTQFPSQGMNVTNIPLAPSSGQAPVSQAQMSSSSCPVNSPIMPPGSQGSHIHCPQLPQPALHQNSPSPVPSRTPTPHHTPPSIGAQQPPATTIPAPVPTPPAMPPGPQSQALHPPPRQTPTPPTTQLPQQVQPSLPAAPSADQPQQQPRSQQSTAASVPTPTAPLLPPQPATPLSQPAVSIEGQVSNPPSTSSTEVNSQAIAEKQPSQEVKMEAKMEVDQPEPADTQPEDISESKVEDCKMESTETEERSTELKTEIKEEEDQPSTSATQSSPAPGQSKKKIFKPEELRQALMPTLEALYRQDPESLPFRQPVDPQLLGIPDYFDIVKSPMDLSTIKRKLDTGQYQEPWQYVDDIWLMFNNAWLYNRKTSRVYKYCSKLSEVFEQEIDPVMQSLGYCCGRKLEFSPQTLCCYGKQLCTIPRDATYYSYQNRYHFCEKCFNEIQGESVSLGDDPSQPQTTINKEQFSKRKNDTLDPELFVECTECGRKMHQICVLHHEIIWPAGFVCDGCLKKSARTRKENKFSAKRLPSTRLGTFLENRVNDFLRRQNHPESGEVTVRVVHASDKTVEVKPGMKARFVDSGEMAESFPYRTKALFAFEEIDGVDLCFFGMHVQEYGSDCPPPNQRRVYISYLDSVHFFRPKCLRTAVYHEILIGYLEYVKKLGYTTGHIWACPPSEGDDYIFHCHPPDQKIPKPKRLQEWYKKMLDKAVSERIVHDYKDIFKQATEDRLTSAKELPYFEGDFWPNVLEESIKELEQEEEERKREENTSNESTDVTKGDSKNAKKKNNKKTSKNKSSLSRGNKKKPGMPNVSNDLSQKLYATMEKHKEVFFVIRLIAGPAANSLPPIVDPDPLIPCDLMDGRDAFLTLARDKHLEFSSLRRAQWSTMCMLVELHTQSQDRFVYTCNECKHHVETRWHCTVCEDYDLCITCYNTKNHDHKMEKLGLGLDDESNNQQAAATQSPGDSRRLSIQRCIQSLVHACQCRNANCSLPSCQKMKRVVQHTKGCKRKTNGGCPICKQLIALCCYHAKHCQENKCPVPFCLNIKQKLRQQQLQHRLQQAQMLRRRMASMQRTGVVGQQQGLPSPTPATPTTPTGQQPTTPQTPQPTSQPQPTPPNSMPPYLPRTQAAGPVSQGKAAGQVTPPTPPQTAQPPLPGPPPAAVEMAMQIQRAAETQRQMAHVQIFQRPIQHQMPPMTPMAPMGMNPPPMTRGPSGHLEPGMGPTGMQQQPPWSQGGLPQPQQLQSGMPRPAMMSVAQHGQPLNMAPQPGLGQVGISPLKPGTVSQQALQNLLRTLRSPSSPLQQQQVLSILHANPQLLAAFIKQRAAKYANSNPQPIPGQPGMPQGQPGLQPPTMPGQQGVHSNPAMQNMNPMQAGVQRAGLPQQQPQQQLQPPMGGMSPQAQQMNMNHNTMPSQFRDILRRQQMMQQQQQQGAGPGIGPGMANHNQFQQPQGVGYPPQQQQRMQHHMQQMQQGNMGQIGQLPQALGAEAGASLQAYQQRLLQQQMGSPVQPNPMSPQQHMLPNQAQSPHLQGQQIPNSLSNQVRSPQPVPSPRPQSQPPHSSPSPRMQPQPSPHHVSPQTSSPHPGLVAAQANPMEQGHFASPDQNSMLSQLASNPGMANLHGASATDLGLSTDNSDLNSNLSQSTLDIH
T1 sequence (Q92793 whole entry, looked up): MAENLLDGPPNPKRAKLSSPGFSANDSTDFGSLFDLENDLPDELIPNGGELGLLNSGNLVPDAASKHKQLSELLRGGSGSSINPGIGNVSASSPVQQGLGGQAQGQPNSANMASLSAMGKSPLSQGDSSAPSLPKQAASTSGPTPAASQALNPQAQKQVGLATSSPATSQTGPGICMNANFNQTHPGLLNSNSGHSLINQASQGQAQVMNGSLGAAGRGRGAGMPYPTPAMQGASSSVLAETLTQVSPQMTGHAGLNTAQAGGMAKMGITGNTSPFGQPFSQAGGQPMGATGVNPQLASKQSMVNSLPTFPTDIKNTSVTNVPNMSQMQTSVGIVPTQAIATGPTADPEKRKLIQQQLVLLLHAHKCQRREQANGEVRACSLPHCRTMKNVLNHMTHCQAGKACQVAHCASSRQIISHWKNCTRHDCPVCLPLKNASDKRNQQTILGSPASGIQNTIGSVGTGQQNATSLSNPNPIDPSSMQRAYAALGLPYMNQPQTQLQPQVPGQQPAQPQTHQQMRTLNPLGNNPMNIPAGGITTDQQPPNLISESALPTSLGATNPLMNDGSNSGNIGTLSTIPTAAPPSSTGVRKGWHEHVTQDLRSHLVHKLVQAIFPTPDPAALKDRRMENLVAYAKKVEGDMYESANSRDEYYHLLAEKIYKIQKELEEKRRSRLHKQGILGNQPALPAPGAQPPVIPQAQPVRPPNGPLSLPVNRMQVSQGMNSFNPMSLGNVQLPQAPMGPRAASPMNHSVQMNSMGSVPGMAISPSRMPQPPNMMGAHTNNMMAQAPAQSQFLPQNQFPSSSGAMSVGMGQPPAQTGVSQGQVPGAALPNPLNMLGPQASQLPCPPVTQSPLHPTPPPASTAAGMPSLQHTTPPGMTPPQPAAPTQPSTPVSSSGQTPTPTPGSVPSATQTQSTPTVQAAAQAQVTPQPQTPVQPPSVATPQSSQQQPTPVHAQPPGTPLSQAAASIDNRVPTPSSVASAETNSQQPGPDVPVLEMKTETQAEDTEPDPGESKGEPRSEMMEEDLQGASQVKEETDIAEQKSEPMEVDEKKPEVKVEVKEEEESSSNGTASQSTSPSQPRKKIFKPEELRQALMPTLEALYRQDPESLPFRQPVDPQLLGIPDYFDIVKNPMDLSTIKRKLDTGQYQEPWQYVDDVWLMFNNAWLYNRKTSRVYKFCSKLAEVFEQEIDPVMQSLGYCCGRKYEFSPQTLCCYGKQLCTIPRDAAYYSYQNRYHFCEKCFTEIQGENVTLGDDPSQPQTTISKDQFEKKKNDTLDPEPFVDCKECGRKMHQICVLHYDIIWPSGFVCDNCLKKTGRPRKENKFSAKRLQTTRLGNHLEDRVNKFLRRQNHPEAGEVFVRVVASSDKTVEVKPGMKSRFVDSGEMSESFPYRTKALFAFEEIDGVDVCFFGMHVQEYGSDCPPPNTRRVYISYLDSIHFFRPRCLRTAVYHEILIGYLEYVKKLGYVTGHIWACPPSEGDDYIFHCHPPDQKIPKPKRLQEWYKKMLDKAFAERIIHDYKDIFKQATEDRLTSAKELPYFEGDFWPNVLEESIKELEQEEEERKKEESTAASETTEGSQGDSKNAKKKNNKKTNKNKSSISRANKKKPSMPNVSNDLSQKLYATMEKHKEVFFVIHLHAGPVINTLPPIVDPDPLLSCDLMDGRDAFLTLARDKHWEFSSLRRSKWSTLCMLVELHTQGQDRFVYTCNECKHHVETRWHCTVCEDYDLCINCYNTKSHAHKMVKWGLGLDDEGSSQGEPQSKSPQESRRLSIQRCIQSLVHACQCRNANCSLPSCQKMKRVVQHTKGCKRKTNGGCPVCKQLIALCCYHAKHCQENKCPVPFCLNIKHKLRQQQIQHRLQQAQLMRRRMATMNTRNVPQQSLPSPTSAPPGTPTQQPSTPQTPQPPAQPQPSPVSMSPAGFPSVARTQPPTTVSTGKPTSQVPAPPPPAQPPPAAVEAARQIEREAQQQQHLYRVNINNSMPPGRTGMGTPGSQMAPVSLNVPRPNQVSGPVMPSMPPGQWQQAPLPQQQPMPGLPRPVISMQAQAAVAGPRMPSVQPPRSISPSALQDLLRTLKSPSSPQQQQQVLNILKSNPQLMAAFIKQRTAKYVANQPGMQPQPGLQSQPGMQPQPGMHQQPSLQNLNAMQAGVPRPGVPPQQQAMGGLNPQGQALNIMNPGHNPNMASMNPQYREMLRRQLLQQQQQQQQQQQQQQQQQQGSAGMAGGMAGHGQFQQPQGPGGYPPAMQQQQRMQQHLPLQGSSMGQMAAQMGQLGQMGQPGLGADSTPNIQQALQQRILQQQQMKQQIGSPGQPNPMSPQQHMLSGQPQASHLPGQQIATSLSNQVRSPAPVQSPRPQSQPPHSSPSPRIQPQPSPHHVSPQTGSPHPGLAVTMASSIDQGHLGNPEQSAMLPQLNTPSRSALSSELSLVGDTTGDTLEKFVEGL
CREB-binding protein, sequence (Q92793 whole entry): as the sequence (Q92793 whole entry, looked up) above

Kd [1] | inhibition [2] | inhibition [3] [%] | inhibition [4] | inhibition [5] [%] | inhibition [6] [%] | Kd (CREB-binding protein) | inhibition [7] | Compound
Not Active | Active | 30 | Active | 30 | 70 | – | – | COc1ccc2c(c1)N(CCC/C=C/c1cccc3c1N[C@H](C)CC(=O)N3)CCC2
– | – | – | – | – | – | Not Active | inactive | COc1ccc2c(c1)N(CCC/C=C/c1cccc3c1N[C@@H](C)CC(=O)N3)CCC2
